Where two headings read alike, the source gives them in different places.
How the values were obtained:
[1] = type: in vivo, human; details: for MRAUCinf (metabolite‐to‐parent ratio for AUC): corrected for molecular weight, geometric mean (geometric %CV)
[2] = major circulating metabolites of ertugliflozin; cited from earlier work
[3] = Urinary excretion and renal clearance of ertugliflozin and metabolites; type: in vivo, human; details: subjects with normal renal function
[4] = test system: urinary glucose excretion; assay: Change from baseline in 24-hour urinary glucose excretion; type: in vivo, human; details: for Change from baseline to day 1 in 24‐hour urinary glucose excretion, geometric mean / Change from baseline to day 1 in 24‐hour urinary glucose excretion, mean (SD) / Change from baseline to day 1 in 24‐hour urinary glucose excretion, median: 15 mg single oral dose
Method in brief: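 Single oral 15 mg dose given as three 5-mg tablets after a 4-hour fast. Baseline urine was collected on day –2 (–48 to –24 h) and post-dose urine in 0‑4, 4‑8, 8‑12 and 12‑24 h intervals, with glucose measured centrally. 24-h UGE is the sum of the intervals. Log-transformed change was compared by 1-way ANOVA against T2DM with normal renal function, without plasma glucose correction. eGFR bands: mild 60‑89, moderate 30‑59 mL/min.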

[5] = test system: SGLT2‐mediated glucose transport; assay: 24-hour inhibition of glucose reabsorption; type: in vivo, human; details: day 1
[6] = test system: T2DM and healthy subjects; assay: Safety and tolerability of a single 15-mg dose; type: in vivo, human
Method in brief: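 Open-label, nonrandomized single oral 15 mg dose (three 5-mg tablets) after a 4-hour fast. Usual antihyperglycemic agents were given 4 h post-dose. AEs were recorded throughout and coded with MedDRA 17.1. ECGs were taken at screening, predose and day 5. Sitting and supine/standing blood pressure and pulse were taken predose and at 1, 2, 4 and 96 h post-dose.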

[7] = cited from earlier work
[8] = as high as 300 mg (single dose), 100 mg once daily (up to 14 days), 25 mg once daily (up to 12 weeks); ref data on file, 9, 10; cited from earlier work
[9] = T2DM, moderate renal impairment
[10] = single 15‐mg dose, all renal function groups

CCOc1ccc(Cc2cc([C@]34OC[C@](CO)(O3)[C@@H](O)[C@H](O[C@@H]3O[C@H](C(=O)O)[C@@H](O)[C@H](O)[C@H]3O)[C@H]4O)ccc2Cl)cc1 [PF‐06481944, 3‐O‐β‐glucuronide]
median tmax range of metabolites ([1]; after ertugliflozin 15 mg, across all groups): 2 to 4 h | MRAUCinf (metabolite‐to‐parent ratio for AUC) ([1]; T2DM, mild renal impairment): 0.98 (45) | MRAUCinf (metabolite‐to‐parent ratio for AUC) [1, 9]: 1.26 (52) | MRAUCinf (metabolite‐to‐parent ratio for AUC) ([1]; T2DM, normal renal function): 0.93 (39) | MRAUCinf (metabolite‐to‐parent ratio for AUC) ([1]; T2DM, severe renal impairment): 1.03 (37) | MRAUCinf (metabolite‐to‐parent ratio for AUC) ([1]; healthy, normal renal function): 0.64 (29) | pharmacological activity of metabolite [2]: pharmacologically inactive

CCOc1ccc(Cc2cc([C@]34OC[C@](CO)(O3)[C@@H](O)[C@H](O)[C@H]4O)ccc2Cl)cc1 [ertugliflozin, Ertugliflozin]
Tmax ([1]; human, plasma, po, 15 mg, median tmax, 15 mg single oral dose, across all groups): 1 to 1.51 h | predicted mean (90%CI) AUC from log‐linear regression vs BSA‐unnormalized eGFR ([1]; mild renal impairment (eGFR = 75 mL/min)): 1585 (1461‐1719) ng·h/mL | predicted mean (90%CI) AUC from log‐linear regression vs BSA‐unnormalized eGFR ([1]; moderate renal impairment (eGFR = 45 mL/min)): 1875 (1698‐2071) ng·h/mL | predicted mean (90%CI) AUC from log‐linear regression vs BSA‐unnormalized eGFR ([1]; normal renal function (eGFR = 105 mL/min)): 1340 (1194‐1503) ng·h/mL | predicted mean (90%CI) AUC from log‐linear regression vs BSA‐unnormalized eGFR ([1]; severe renal impairment (eGFR = 15 mL/min)): 2219 (1907‐2581) ng·h/mL | Ae96% [3]: approximately 1% | Change from baseline to day 1 in 24‐hour urinary glucose excretion, geometric mean ([4]; T2DM, mild renal impairment): 35.98 g | Change from baseline to day 1 in 24‐hour urinary glucose excretion, mean (SD) ([4]; T2DM, mild renal impairment): 48.67 (37.72) g | Change from baseline to day 1 in 24‐hour urinary glucose excretion, median ([4]; T2DM, mild renal impairment): 36.4 g | Change from baseline to day 1 in 24‐hour urinary glucose excretion, geometric mean [4, 9]: 27.55 g | Change from baseline to day 1 in 24‐hour urinary glucose excretion, mean (SD) [4, 9]: 32.64 (21.32) g | Change from baseline to day 1 in 24‐hour urinary glucose excretion, median [4, 9]: 28.8 g | Change from baseline to day 1 in 24‐hour urinary glucose excretion, geometric mean ([4]; T2DM, normal renal function): 72.31 g | Change from baseline to day 1 in 24‐hour urinary glucose excretion, mean (SD) ([4]; T2DM, normal renal function): 75.12 (24.36) g | Change from baseline to day 1 in 24‐hour urinary glucose excretion, median ([4]; T2DM, normal renal function): 68.1 g | Change from baseline to day 1 in 24‐hour urinary glucose excretion, geometric mean ([4]; T2DM, severe renal impairment): 10.09 g | Change from baseline to day 1 in 24‐hour urinary glucose excretion, mean (SD) ([4]; T2DM, severe renal impairment): 11.29 (5.81) g | Change from baseline to day 1 in 24‐hour urinary glucose excretion, median ([4]; T2DM, severe renal impairment): 10.3 g | Change from baseline to day 1 in 24‐hour urinary glucose excretion, geometric mean ([4]; healthy, normal renal function): 46.33 g | Change from baseline to day 1 in 24‐hour urinary glucose excretion, mean (SD) ([4]; healthy, normal renal function): 48.16 (14.04) g | Change from baseline to day 1 in 24‐hour urinary glucose excretion, median ([4]; healthy, normal renal function): 45.8 g | change from baseline in 24‐hour UGE, 1‐way ANOVA ([4]; T2DM, mild renal impairment): 36.0 g | change from baseline in 24‐hour UGE, 1‐way ANOVA [4, 9]: 27.6 g | change from baseline in 24‐hour UGE, 1‐way ANOVA ([4]; T2DM, normal renal function): 72.3 g | change from baseline in 24‐hour UGE, 1‐way ANOVA ([4]; T2DM, severe renal impairment): 10.1 g | geometric mean change from baseline in 24‐hour percentage inhibition of glucose reabsorption ([5]; T2DM, mild renal impairment): 25.58% | geometric mean change from baseline in 24‐hour percentage inhibition of glucose reabsorption [5, 9]: 28.84% | geometric mean change from baseline in 24‐hour percentage inhibition of glucose reabsorption ([5]; T2DM, normal renal function): 33.34% | geometric mean change from baseline in 24‐hour percentage inhibition of glucose reabsorption ([5]; T2DM, severe renal impairment): 24.25% | geometric mean change from baseline in 24‐hour percentage inhibition of glucose reabsorption ([5]; healthy subjects): 29.19% | subjects experiencing hypoglycemia ([6]; T2DM mild renal impairment group, receiving glyburide): 1 subject | subjects experiencing hypoglycemia ([6]; T2DM severe renal impairment group, receiving long‐acting insulin): 2 subjects | subjects experiencing hypoglycemia ([6]; all groups (n = 36)): 3 subjects | intensity of AEs ([6]; single 15‐mg dose, all AEs): mild | deaths, serious AEs, severe AEs, discontinuations due to AEs [6, 10]: no deaths, serious AEs, severe AEs, or temporary or permanent discontinuations due to AEs | laboratory findings, vital signs, ECG findings [6, 10]: no abnormal laboratory findings or changes in vital signs (including postural changes) or ECG findings of clinical significance | tolerability [6, 10]: well tolerated | Urinary excretion of unchanged drug, share of elimination ([7]; human absorption, distribution, metabolism, and excretion studies): 1.5% | median time to maximum concentration (tmax) ([7]; oral administration, fasted state, ref data on file, 15, 16): approximately 1 hour | terminal elimination half‐life (t1/2) ([7]; oral administration, ref data on file, 15, 16): approximately 17 hours | dose proportionality in exposure (AUC and Cmax) ([7]; over the range of 0.5 to 300 mg, ref data on file, 15, 16): dose proportionality | tolerability of higher oral doses [8]: well tolerated

Reference: article PMC5655776 (Journal of Clinical Pharmacology, 2017)
